# Active and inactive are the calls of the source. The calls are words filed in the database; no cut-off is given here.
# Experiments:
# Format in all cases: cell-based
# [1] = molecular target: Nuclear receptor subfamily 4 group A member 2 (Homo sapiens) (UniProt P43354); assay: Modulation of full length human Nurr1 expressed in PC12 cells co-transfected with RXRalpha and luciferase reporter plasmid harboring NBRE response element assessed as decrease in luciferase activity at 1.95 to 125 uM incubated for 18 hrs by luciferase reporter gene assay; details: PC-12, filed as modulator, dose 1.95-125 µM
# In short: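 Full-length Nurr1 plasmid, alone (2 μg) or 1 μg plus full-length RXRα (1 μg), cotransfected with 3xNBRE- or 3xNurRE-luciferase reporter (6 μg) using Lipofectamine 2000, 18 h. Cells replated at 10,000/well for 4 h. Four ligand concentrations, or vehicle (water, ethanol or DMSO), added in quadruplicate for 18 h. Luciferase read. Fold change vs vehicle, mean ± s.e.m., one-way ANOVA vs vehicle.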
# [2] = molecular target: Nuclear receptor subfamily 4 group A member 2 (Homo sapiens) (UniProt P43354); assay: Modulation of full length human Nurr1 expressed in PC12 cells co-transfected with luciferase reporter plasmid harboring NurRE response element assessed as decrease in luciferase activity at 1.56 to 6.25 uM incubated for 18 by luciferase reporter gene assay; details: PC-12, filed as modulator, dose 1.56-6.25 µM, time 18.0 hrs
# In short: (§1)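 Cells transfected (Lipofectamine 2000, 18 h) with full-length Nurr1 expression plasmid (2 μg) and 3xNBRE- or 3xNurRE-luciferase reporter (6 μg), no internal control normalisation; replated 10,000 cells/well, 4 h; ligand or vehicle in quadruplicate for 18 h; Britelite Plus luminescence as fold change over vehicle. Mean ± s.e.m. (n=4); one-way ANOVA versus vehicle.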
# [3] = molecular target: Nuclear receptor subfamily 4 group A member 2 (Homo sapiens) (UniProt P43354); assay: Modulation of full length human Nurr1 expressed in PC12 cells co-transfected with luciferase reporter plasmid harboring NBRE response element assessed as decrease in luciferase activity at 1.56 to 6.25 uM incubated for 18 by luciferase reporter gene assay; details: PC-12, filed as modulator, dose 1.56-6.25 µM, time 18.0 hrs; in short: as §1
# PC-12 [4] = assay: Cytotoxicity against rat PC12 cells assessed as reduction in cell viability at 1.56 to 6.25 microM incubated for 18 hrs by Cell titer-glo assay; details: pc-12, 18 h, dose 1.56-6.25 µM
# In short: (§2)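 Cells seeded 1.5 million per 10-cm dish; next day replated at 10,000 cells/well in 384-well format, 4 h, then ligand or vehicle (water, ethanol or DMSO by ligand) added in quadruplicate for 18 h; viability read by CellTiter-Glo luminescence. Mean ± s.e.m. (n=4), generally 2 independent experiments; one-way ANOVA versus vehicle.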
# [5] = molecular target: Nuclear receptor subfamily 4 group A member 2 (Homo sapiens) (UniProt P43354); assay: Modulation of full length human Nurr1 expressed in SKNBE(2) cells co-transfected with RXRalpha and luciferase reporter plasmid harboring NurRE response element assessed as decrease in luciferase activity at 1.56 to 6.25 uM incubated for 18 by luciferase reporter gene assay; details: SKNBE2, filed as modulator, dose 1.56-6.25 µM, time 18.0 hrs
# [6] = molecular target: Nuclear receptor subfamily 4 group A member 2 (Homo sapiens) (UniProt P43354); assay: Modulation of full length human Nurr1 expressed in PC12 cells co-transfected with luciferase reporter plasmid harboring NurRE response element assessed as increase in luciferase activity at 1.56 to 6.25 uM incubated for 18 by luciferase reporter gene assay; details: PC-12, filed as modulator, dose 1.56-6.25 µM, time 18.0 hrs; in short: as §1
# [7] = molecular target: Nuclear receptor subfamily 4 group A member 2 (Homo sapiens) (UniProt P43354); assay: Modulation of full length human Nurr1 expressed in HEK293T cells co-transfected with RXRalpha and luciferase reporter plasmid harboring NurRE response element assessed as decrease in luciferase activity at 1.56 to 6.25 uM incubated for 18 by luciferase reporter gene assay; details: filed as modulator, dose 1.56-6.25 µM, time 18.0 hrs
# [8] = molecular target: Nuclear receptor subfamily 4 group A member 2 (Homo sapiens) (UniProt P43354); assay: Modulation of full length human Nurr1 expressed in SKNBE(2) cells co-transfected with RXRalpha and luciferase reporter plasmid harboring NBRE response element assessed as increase in luciferase activity at 1.56 to 6.25 uM incubated for 18 by luciferase reporter gene assay; details: SKNBE2, filed as modulator, dose 1.56-6.25 µM, time 18.0 hrs
# [9] = molecular target: Nuclear receptor subfamily 4 group A member 2 (Homo sapiens) (UniProt P43354); assay: Modulation of full length human Nurr1 expressed in HEK293T cells co-transfected with RXRalpha and luciferase reporter plasmid harboring NBRE response element assessed as decrease in luciferase activity at 1.56 to 6.25 uM incubated for 18 by luciferase reporter gene assay; details: filed as modulator, dose 1.56-6.25 µM, time 18.0 hrs
# [10] = molecular target: Nuclear receptor subfamily 4 group A member 2 (Homo sapiens) (UniProt P43354); assay: Modulation of full length human Nurr1 expressed in SKNBE(2) cells co-transfected with RXRalpha and luciferase reporter plasmid harboring NBRE response element assessed as decrease in luciferase activity at 1.56 to 6.25 uM incubated for 18 by luciferase reporter gene assay; details: SKNBE2, filed as modulator, dose 1.56-6.25 µM, time 18.0 hrs
# PC-12 [11] = assay: Modulation of Gal4-fused VP16 expressed in PC12 cells co-transfected with UAS repoter gene assessed as decrease in luciferase activity at 1.56 to 6.25 uM incubated for 18 hrs by luciferase reporter gene assay; details: Human alphaherpesvirus 2, filed as modulator, dose 1.56-6.25 µM
# In short: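 Constitutive control: cells transfected (Lipofectamine 2000) with Gal4-VP16 expression plasmid (2 μg) plus 5xUAS-luciferase reporter (2 μg), 18 h; replated 10,000 cells/well, 4 h; ligand or vehicle in quadruplicate for 18 h; luciferase read by Britelite Plus; signal as fold change over vehicle-treated cells. Mean ± s.e.m. (n=4); one-way ANOVA versus vehicle.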
# [12] = molecular target: Nuclear receptor subfamily 4 group A member 2 (Homo sapiens) (UniProt P43354); assay: Modulation of full length human Nurr1 expressed in HEK293T cells co-transfected with luciferase reporter plasmid harboring NurRE response element assessed as increase in luciferase activity at 1.56 to 6.25 uM incubated for 18 by luciferase reporter gene assay; details: filed as modulator, dose 1.56-6.25 µM, time 18.0 hrs; in short: as §1
# [13] = molecular target: Nuclear receptor subfamily 4 group A member 2 (Homo sapiens) (UniProt P43354); assay: Modulation of full length human Nurr1 expressed in PC12 cells co-transfected with RXRalpha and luciferase reporter plasmid harboring NurRE response element assessed as decrease in luciferase activity at 1.56 to 6.25 uM incubated for 18 by luciferase reporter gene assay; details: PC-12, filed as modulator, dose 1.56-6.25 µM, time 18.0 hrs
# HEK-293T = assay: Cytotoxicity against human HEK293T cells assessed as reduction in cell viability at 1.56 to 6.25 microM incubated for 18 hrs by Cell titer-glo assay; details: dose 1.56-6.25 µM; in short: as §2
# [14] = molecular target: Nuclear receptor subfamily 4 group A member 2 (Homo sapiens) (UniProt P43354); assay: Modulation of full length human Nurr1 expressed in SKNBE(2) cells co-transfected with luciferase reporter plasmid harboring NurRE response element assessed as increase in luciferase activity at 1.56 to 6.25 uM incubated for 18 by luciferase reporter gene assay; details: SKNBE2, filed as modulator, dose 1.56-6.25 µM, time 18.0 hrs; in short: as §1
# [15] = molecular target: Nuclear receptor subfamily 4 group A member 2 (Homo sapiens) (UniProt P43354); assay: Modulation of full length human Nurr1 expressed in SKNBE(2) cells co-transfected with luciferase reporter plasmid harboring NurRE response element assessed as decrease in luciferase activity at 1.56 to 6.25 uM incubated for 18 by luciferase reporter gene assay; details: SKNBE2, filed as modulator, dose 1.56-6.25 µM, time 18.0 hrs; in short: as §1
# [16] = molecular target: Nuclear receptor subfamily 4 group A member 2 (Homo sapiens) (UniProt P43354); assay: Modulation of full length human Nurr1 expressed in SKNBE(2) cells co-transfected with luciferase reporter plasmid harboring NBRE response element assessed as increase in luciferase activity at 1.56 to 6.25 uM incubated for 18 by luciferase reporter gene assay; details: SKNBE2, filed as modulator, dose 1.56-6.25 µM, time 18.0 hrs; in short: as §1
# PC-12 [17] = assay: Cytotoxicity against rat PC-12 cells assessed as reduction in cell viability at 5 to 100 uM incubated for 18 hrs by Cell titer-glo assay; details: pc-12, 18 h, dose 5-100 µM
# In short: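 Cells seeded at 1.5 million per 10-cm dish. Next day they were replated at 10,000 cells/well and rested 4 h. Ligand or vehicle (water, ethanol or DMSO, by ligand) was added in dose-response format in quadruplicate. After 18 h, viability was read by CellTiter-Glo luminescence. Data are mean ± s.e.m., generally representative of 2 independent experiments. One-way ANOVA versus vehicle.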
# Sequence of Nuclear receptor subfamily 4 group A member 2 (Homo sapiens) (P43354 whole entry): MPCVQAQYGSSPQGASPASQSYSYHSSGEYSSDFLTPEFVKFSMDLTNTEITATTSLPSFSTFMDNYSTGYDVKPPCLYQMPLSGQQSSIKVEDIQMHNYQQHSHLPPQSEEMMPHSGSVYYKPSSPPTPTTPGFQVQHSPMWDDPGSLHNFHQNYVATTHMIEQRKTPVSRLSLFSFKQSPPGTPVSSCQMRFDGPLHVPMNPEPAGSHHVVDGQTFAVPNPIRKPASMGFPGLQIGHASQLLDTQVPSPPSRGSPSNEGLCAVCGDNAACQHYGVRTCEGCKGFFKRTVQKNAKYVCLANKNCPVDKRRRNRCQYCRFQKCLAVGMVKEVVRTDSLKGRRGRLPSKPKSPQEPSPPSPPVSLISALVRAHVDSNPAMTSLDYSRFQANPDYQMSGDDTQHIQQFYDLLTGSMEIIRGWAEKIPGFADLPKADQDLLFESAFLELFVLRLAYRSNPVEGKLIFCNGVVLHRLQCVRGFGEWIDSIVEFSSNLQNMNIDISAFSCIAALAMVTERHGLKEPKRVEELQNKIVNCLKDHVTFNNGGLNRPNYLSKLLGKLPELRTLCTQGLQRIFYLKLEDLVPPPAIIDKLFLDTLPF
structure (smiles),measurement,setting,value
CCN(CC)Cc1cc(Nc2ccnc3cc(Cl)ccc23)ccc1O [AMODIAQUINE],Activity,[1],Active
CC1=C(O)C(=O)C=C2C1=CC=C1[C@@]2(C)CC[C@@]2(C)[C@@H]3C[C@](C)(C(=O)O)CC[C@]3(C)CC[C@]12C [CELASTROL],Activity,[2],Active
same,Activity,[3],Active
same,Activity,PC-12 [4],Toxic
same,Activity,[5],Active
same,Activity,[6],Active
same,Activity,[7],Active
same,Activity,[8],Active
same,Activity,[9],Active
same,Activity,[10],Active
same,Activity,PC-12 [11],Active
same,Activity,[12],Active
same,Activity,[13],Active
same,Activity,HEK-293T,Toxic
same,Activity,[14],Active
same,Activity,[15],Active
same,Activity,[16],Active
CCN(CC)CCCC(C)Nc1ccnc2cc(Cl)ccc12 (centres undefined) [CHLOROQUINE],Activity,[1],Active
CCCCCCCC(=O)c1c(O)cc(O)cc1CC(=O)OCC [CYTOSPORONE B],Activity,PC-12 [17],Toxic
